Results: ChEMBL document CHEMBL4196126, “Optimization of 3-Pyrimidin-4-yl-oxazolidin-2-ones as Orally Bioavailable and Brain Penetrant Mutant IDH1 Inhibitors” (ACS Med Chem Lett, 2018)
≈ marks a conversion by molar mass, not a printed value. Values belong to the molecule of their own block, whether it stands above or below them.

Experiments:
[1] = target: T1, Isocitrate dehydrogenase [NADP] cytoplasmic (Homo sapiens, UniProt O75874, R132H); test: Inhibition of IDH1 R132H mutant (unknown origin) using alphaKG as substrate in presence of NADPH by LC-MS/MS analysis
[2] = Intrinsic clearance in rat liver microsomes at 1 uM in presence of NADPH by LC-MS/MS analysis; format: ADME, microsome; conditions: read-out: CLH
[3] = target: T1, Isocitrate dehydrogenase [NADP] cytoplasmic; test: Inhibition of IDH1 R132H mutant (unknown origin) expressed in HCT116 cells assessed as reduction in 2-HG levels after 48 hrs by LC-MS/MS analysis; format: cell-based
[4] = Intrinsic clearance in mouse liver microsomes; format: ADME, microsome; conditions: read-out: CLH
[5] = Intrinsic clearance in human liver microsomes; format: ADME, microsome; conditions: read-out: CLH
[6] = Clearance in Sprague-Dawley rat plasma at 1 mg/kg, iv or 10 mg/kg, po by mass spectrometry based HPLC method; format: ADME, organism-based
In short: (§1)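 Rats and mice received a single 1 mg/kg intravenous dose and a 10 mg/kg oral dose. Plasma clearance was taken from the intravenous arm. Oral AUC and oral bioavailability were taken from the oral arm.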

[7] = AUC in Sprague-Dawley rat at 10 mg/kg, po by mass spectrometry based HPLC method; format: ADME, organism-based; conditions: in vivo; in short: as §1
[8] = Oral bioavailability in Sprague-Dawley rat at 10 mg/kg by mass spectrometry based HPLC method; format: ADME, organism-based; conditions: in vivo; in short: as §1
[9] = Solubility of the compound at pH 6.8; format: physicochemical; conditions: buffer
[10] = Ratio of AUC in Sprague-Dawley rat brain to plasma at 1 mg/kg, iv or 10 mg/kg, po; format: ADME, organism-based; conditions: read-out: Ratio AUC
[11] = Plasma protein binding in rat plasma at 5 uM after 4 hrs by rapid equilibrium dialysis based LC/MS/MS method
[12] = Plasma protein binding in mouse plasma at 5 uM after 4 hrs by rapid equilibrium dialysis based LC/MS/MS method
[13] = Clearance in C57BL/6 mouse plasma at 1 mg/kg, iv or 10 mg/kg, po by mass spectrometry based HPLC method; format: ADME, organism-based; in short: as §1
[14] = AUC in C57BL/6 mouse at 10 mg/kg, po by mass spectrometry based HPLC method; format: ADME, organism-based; conditions: in vivo; in short: as §1
[15] = Oral bioavailability in C57BL/6 mouse at 10 mg/kg by mass spectrometry based HPLC method; format: ADME, organism-based; conditions: in vivo; in short: as §1
[16] = target: Isocitrate dehydrogenase [NADP] cytoplasmic (Homo sapiens, UniProt O75874); test: Inhibition of wild-type IDH1 (unknown origin) assessed as NADPH production using isocitrate as substrate by fluorescence assay
[17] = target: T1, Isocitrate dehydrogenase [NADP] cytoplasmic; test: Inhibition of IDH1 R132H mutant (unknown origin) assessed as NADPH consumption using alpha-ketoglutarate as substrate by fluorescence assay
[18] = target: Isocitrate dehydrogenase [NADP] cytoplasmic (Homo sapiens, UniProt O75874, R132C); test: Inhibition of IDH1 R132C mutant (unknown origin) assessed as NADPH consumption using alpha-ketoglutarate as substrate by fluorescence assay
Homo sapiens [19] = organism: Homo sapiens; test: Selectivity ratio of IC50 for wild-type IDH1 (unknown origin) to IC50 for IDH1 R132H mutant (unknown origin)
Homo sapiens [20] = organism: Homo sapiens; test: Selectivity ratio of IC50 for wild-type IDH1 (unknown origin) to IC50 for IDH1 R132C mutant (unknown origin)
Mus musculus [21] = test: Time at which unbound plasma concentration stays above cellular IDH1 R132H mutant inhibitory IC50 in HSD athymic nude mouse xenografted with human HCT116 cells; format: ADME, organism-based; conditions: in vivo
In short: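 After a single 150 mg/kg oral dose in HCT116-IDH1 R132H/+ xenograft mice, unbound plasma concentration was estimated from total plasma levels corrected by mouse plasma protein binding. It was then followed over time against the HCT116-IDH1 R132H/+ cellular IC50.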

Mus musculus [22] = test: In vivo inhibition of IDH1 R132H mutant in HSD athymic nude mouse tumor xenografted with human HCT116 cells assessed as reduction in 2-HG level at 150 mg/kg, po measured 16 to 24 hrs post dose by LC-MS/MS analysis relative to control; format: functional; conditions: HCT-116, po
In short: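 Mice bearing HCT116-IDH1 R132H/+ xenograft tumors received a single 150 mg/kg oral dose. 2-HG was measured in tumor tissue and expressed as percent inhibition relative to vehicle-treated tumors over a 16−24 h post-dose window. Plasma drug concentrations were measured alongside.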

T1 sequence (O75874 2-414 R132H limits assumed): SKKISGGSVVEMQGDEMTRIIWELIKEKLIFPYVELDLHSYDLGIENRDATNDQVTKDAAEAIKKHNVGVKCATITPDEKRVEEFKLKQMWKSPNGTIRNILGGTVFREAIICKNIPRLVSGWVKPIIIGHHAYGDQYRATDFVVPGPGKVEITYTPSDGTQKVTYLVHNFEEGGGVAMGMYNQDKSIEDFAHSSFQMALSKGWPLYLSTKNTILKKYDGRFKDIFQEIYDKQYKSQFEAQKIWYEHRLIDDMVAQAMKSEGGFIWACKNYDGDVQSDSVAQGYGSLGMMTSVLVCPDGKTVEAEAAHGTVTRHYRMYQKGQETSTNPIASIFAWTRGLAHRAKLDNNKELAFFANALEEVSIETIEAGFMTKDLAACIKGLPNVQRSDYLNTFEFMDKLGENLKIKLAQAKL
Chain of Isocitrate dehydrogenase [NADP] cytoplasmic (Homo sapiens, UniProt O75874, R132C) (O75874 2-414 R132C limits assumed): as the sequence (O75874 2-414 R132H limits assumed) above, with H131C counted along it
Chain of Isocitrate dehydrogenase [NADP] cytoplasmic (Homo sapiens, UniProt O75874) (O75874 whole entry): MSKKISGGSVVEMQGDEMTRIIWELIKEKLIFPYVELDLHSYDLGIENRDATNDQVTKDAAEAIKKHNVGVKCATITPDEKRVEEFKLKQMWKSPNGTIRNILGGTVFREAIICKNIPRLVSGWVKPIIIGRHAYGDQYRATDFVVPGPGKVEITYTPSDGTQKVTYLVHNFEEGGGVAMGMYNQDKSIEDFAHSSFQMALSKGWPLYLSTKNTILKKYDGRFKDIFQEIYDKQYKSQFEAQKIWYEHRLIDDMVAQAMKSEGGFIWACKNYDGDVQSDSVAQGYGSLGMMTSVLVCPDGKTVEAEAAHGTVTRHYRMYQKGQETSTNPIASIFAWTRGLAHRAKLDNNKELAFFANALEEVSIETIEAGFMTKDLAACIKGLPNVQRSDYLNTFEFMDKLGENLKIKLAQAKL

Structure (SMILES): CC(C)[C@H]1COC(=O)N1c1ccnc(N[C@@H](C)c2nc(-c3ccccc3Cl)no2)n1
- IC50 [1]: 610 nM
- microsomal CLint at 1 µM [2]: 924 µL/min/mg

Structure (SMILES): C[C@H](Nc1ncc(F)c(N2C(=O)OC[C@@H]2[C@@H](C)F)n1)c1cn(-c2ccc(Cl)cc2)cn1
- IC50 [3]: 240 nM
- microsomal CLint at 1 µM [2]: 237 µL/min/mg

Structure (SMILES): C[C@H](Nc1ncc(F)c(N2C(=O)OC(C)(C)C2(C)C)n1)c1nc(-c2ccc(Cl)cc2)no1
- microsomal CLint at 1 µM [2]: 170 µL/min/mg

Structure (SMILES): C[C@H](Nc1ncc(F)c(N2CCOC2=O)n1)c1cn(-c2ccc(Cl)cc2)cn1
- IC50 [3]: 500 nM
- microsomal CLint at 1 µM [2]: 34 µL/min/mg
- microsomal CLint [4]: 73 µL/min/mg
- microsomal CLint [5]: 59 µL/min/mg

Structure (SMILES): CC(C)[C@H]1COC(=O)N1c1ccnc(N[C@@H](C)c2ncc(Oc3ccc(F)cc3)cn2)n1
- IC50 [1]: 39 nM
- microsomal CLint at 1 µM [2]: 238 µL/min/mg

Structure (SMILES): C[C@H](Nc1ncc(F)c(N2C(=O)OC[C@@H]2[C@H](C)F)n1)c1cn(-c2ccc(Cl)cc2)cn1
- IC50 [3]: 22 nM
- microsomal CLint at 1 µM [2]: 272 µL/min/mg

Structure (SMILES): CC(Nc1nccc(N2CCOC2=O)n1)c1ncc(Oc2ccc(F)cc2)cn1 (racemic)
- IC50 [1]: 8800 nM
- microsomal CLint at 1 µM [2]: 35 µL/min/mg

Structure (SMILES): CC(C)[C@H]1COC(=O)N1c1ccnc(N[C@@H](C)c2nc(-c3ccc(Cl)cc3)no2)n1
- microsomal CLint at 1 µM [2]: 302 µL/min/mg

The next lines start with results.

- IC50 [3]: 47 nM
- microsomal CLint at 1 µM [2]: 101 to 103 µL/min/mg
- clearance [6]: 17 mL/min/kg
- AUC [7]: 14 µM·h
- bioavailability [8]: 67%
Structure (SMILES): C[C@H](Nc1ncc(F)c(N2C(=O)OC[C@@H]2C)n1)c1cn(-c2ccc(Cl)cc2)cn1

- clearance [6]: 20 mL/min/kg
- AUC [7]: 15 µM·h
- bioavailability [8]: 82%
- solubility [9]: 422 µM (≈ 188 µg/mL)
- Kp [10]: < 0.1
- PPB at 4 h, 5 µM [11]: 0.95
- PPB at 4 h, 5 µM [12]: 0.92
Structure (SMILES): C[C@H](Nc1nccc(N2C(=O)OC[C@@H]2[C@H](C)F)n1)c1cn(-c2ccc(C(F)F)cc2)cn1

- IC50 [3]: 30 nM
- microsomal CLint at 1 µM [2]: 75 µL/min/mg
Structure (SMILES): C[C@H](Nc1nccc(N2C(=O)OC[C@@H]2CF)n1)c1cn(-c2ccc(Cl)cc2)cn1

- microsomal CLint at 1 µM [2]: 148 µL/min/mg
Structure (SMILES): C[C@H](Nc1nccc(N2C(=O)OC[C@@H]2[C@H](C)F)n1)c1cn(-c2ccc(Cl)cc2)cn1

- IC50 [3]: 24 nM
- microsomal CLint at 1 µM [2]: 28 µL/min/mg
Structure (SMILES): C[C@H](Nc1ncc(F)c(N2C(=O)OC[C@@H]2CF)n1)c1cn(-c2ccc(Cl)cc2)cn1

- IC50 [3]: 39 nM
- microsomal CLint at 1 µM [2]: 7 to 7.7 µL/min/mg
- microsomal CLint [4]: 11 µL/min/mg
- clearance [6]: 2.6 mL/min/kg
- AUC [7]: 180 µM·h
- bioavailability [8]: 127%
- solubility [9]: 124 µM (≈ 55.8 µg/mL)
- clearance [13]: 5 mL/min/kg
- AUC [14]: 172 µM·h
- bioavailability [15]: 149%
- IC50 [16]: 2520 nM
- IC50 [17]: 21 nM
- IC50 [18]: 45 nM
- Ratio IC50 (Homo sapiens [19]): 50 to 100
- Ratio IC50 (Homo sapiens [20]): 50 to 100
- Time (Mus musculus [21]): 24 h
- Kp [10]: 0.17
- PPB at 4 h, 5 µM [11]: 0.98
- PPB at 4 h, 5 µM [12]: 0.98
Structure (SMILES): C[C@H](Nc1nccc(N2C(=O)OC[C@@H]2CF)n1)c1cn(-c2ccc(C(F)(F)F)cc2)cn1
- inhibition in vivo at 150 mg/kg (Mus musculus [22]): > 90%

- IC50 [3]: 13 nM
- microsomal CLint at 1 µM [2]: 448 µL/min/mg
Structure (SMILES): CC[C@H]1COC(=O)N1c1nc(N[C@@H](C)c2cn(-c3ccc(Cl)cc3)cn2)ncc1F

- IC50 [3]: 15 nM
- microsomal CLint at 1 µM [2]: 489 µL/min/mg
Structure (SMILES): CC(C)[C@H]1COC(=O)N1c1ccnc(N[C@@H](C)c2cn(-c3ccc(Cl)cc3)cn2)n1
